Laboratory results from ChEMBL document CHEMBL1140372, “Synthesis, structure-activity relationships, and biological properties of 1-heteroaryl-4-[omega-(1H-indol-3-yl)alkyl]piperazines, novel potential antipsychotics combining potent dopamine D2 receptor antagonism with potent serotonin reuptake inhibition” (J Med Chem, 2005).
pKi: −log10 of the molar value.

Legend:
[1] = biological target: Sodium-dependent serotonin transporter (Mus musculus) (UniProt Q60857); test: Effective dose against potentiation of 5-HTP induced serotonin syndrome in mice upon oral administration (Serotonin reuptake inhibitory activity); format: functional, organism-based
D(2) dopamine receptor [2] = biological target: T1, D(2) dopamine receptor (Homo sapiens, UniProt P14416); test: In vitro inhibitory constant against [3H]spiperone binding to human dopamine D2 receptor expressed in CHO cells; format: cell-based
[3] = biological target: Sodium-dependent serotonin transporter (Rattus norvegicus, UniProt P31652); test: In vitro inhibitory constant against [3H]paroxetine binding to rat frontal cortex membrane serotonin reuptake site; format: tissue-based
In short: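 Rat frontal cortex membranes; serotonin reuptake sites labelled with [3H]paroxetine in competition binding. Ki (nM) calculated from at least three independent experiments.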

D(2) dopamine receptor [4] = biological target: T1, D(2) dopamine receptor; test: In vitro inhibitory constant against [3H]spiperone binding to human dopamine D2 receptor expressed in CHO cells; NA= not active; format: cell-based
In short: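 Membrane preparation from CHO cells transfected with human D2L receptor; competition binding against [3H]spiperone.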

Sequence of Sodium-dependent serotonin transporter (Mus musculus) (Q60857 whole entry): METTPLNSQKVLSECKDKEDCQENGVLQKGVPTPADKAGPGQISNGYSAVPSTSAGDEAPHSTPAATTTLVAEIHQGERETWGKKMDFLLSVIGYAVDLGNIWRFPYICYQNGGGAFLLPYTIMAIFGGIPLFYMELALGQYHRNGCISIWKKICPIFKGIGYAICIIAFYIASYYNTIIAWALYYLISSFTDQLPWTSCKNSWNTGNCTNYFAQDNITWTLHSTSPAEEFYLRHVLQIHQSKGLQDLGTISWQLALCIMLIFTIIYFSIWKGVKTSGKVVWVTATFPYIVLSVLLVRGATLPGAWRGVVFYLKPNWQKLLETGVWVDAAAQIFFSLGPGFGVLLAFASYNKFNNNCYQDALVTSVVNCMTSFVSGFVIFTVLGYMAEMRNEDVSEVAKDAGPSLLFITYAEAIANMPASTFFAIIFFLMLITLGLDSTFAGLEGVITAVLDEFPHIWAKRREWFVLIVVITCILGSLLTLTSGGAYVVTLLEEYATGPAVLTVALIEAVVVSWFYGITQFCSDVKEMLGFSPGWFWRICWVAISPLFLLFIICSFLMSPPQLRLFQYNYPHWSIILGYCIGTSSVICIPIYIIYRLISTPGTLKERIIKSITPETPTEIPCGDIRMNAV
T1 sequence (P14416 whole entry): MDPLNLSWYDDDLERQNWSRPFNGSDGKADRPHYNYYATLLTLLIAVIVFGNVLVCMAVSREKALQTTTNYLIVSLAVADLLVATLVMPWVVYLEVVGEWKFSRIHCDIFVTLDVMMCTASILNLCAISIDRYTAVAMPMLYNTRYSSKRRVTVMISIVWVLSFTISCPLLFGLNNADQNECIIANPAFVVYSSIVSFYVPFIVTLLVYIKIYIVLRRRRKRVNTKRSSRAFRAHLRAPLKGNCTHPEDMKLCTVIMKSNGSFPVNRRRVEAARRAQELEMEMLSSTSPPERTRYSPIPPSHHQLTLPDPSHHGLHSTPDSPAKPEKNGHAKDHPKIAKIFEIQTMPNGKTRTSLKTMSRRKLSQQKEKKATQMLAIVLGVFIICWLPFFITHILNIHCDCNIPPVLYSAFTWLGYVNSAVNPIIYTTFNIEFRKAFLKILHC
Sequence of Sodium-dependent serotonin transporter (P31652 whole entry): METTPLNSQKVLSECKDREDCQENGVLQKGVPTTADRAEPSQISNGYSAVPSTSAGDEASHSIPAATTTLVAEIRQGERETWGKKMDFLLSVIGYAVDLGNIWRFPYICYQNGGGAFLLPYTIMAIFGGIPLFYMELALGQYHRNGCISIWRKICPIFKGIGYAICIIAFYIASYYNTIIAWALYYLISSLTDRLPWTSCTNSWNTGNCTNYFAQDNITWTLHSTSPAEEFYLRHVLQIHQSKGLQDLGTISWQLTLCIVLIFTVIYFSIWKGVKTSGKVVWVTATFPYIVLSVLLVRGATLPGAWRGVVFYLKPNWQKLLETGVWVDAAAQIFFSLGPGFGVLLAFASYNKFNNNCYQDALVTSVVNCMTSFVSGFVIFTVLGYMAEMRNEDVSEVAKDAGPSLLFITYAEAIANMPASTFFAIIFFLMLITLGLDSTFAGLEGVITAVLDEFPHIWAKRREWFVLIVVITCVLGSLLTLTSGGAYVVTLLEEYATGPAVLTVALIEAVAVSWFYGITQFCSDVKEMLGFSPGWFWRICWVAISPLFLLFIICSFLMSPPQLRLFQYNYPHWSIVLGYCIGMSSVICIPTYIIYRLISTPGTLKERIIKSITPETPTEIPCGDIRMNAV

ED50 [1] [mg/kg]	pKi (D(2) dopamine receptor [2])	pKi [3]	Ki (D(2) dopamine receptor [4])	SMILES
7.3	8.13	8.55	–	CC1(C)Oc2c(cccc2N2CCN(CCCc3c[nH]c4ccccc34)CC2)NC1=O
22	7.68	–	–	c1cc2c(c(N3CCN(CCCc4c[nH]c5ccccc45)CC3)c1)OCCO2
–	7.81	–	–	Clc1cccc2c(CCCN3CCN(c4cccc5c4OCCO5)CC3)c[nH]c12
3	8.06	9.30	–	C[C@H]1Oc2c(cccc2N2CCN(CCCc3c[nH]c4ccccc34)CC2)NC1=O
9	7.94	8.82	–	O=C1CCc2c(cccc2N2CCN(CCCc3c[nH]c4ccccc34)CC2)N1
–	–	–	Not Active	c1ccc2c(CCC3CCNCC3)c[nH]c2c1 [INDALPINE]
0.15	8.16	9.70	–	C[C@H]1Oc2c(cccc2N2CCN(CCCc3c[nH]c4ccc(F)cc34)CC2)NC1=O
> 30	8.29	7.22	–	c1cc2c(c(N3CCN(CCCCc4c[nH]c5ccccc45)CC3)c1)OCCO2
–	7.62	–	–	Clc1cccc2[nH]cc(CCCN3CCN(c4cccc5c4OCCO5)CC3)c12
> 100	7.82	8.57	–	CC1CNc2cccc(N3CCN(CCCc4c[nH]c5ccccc45)CC3)c2C1 (stereo unspecified)
30	8.37	9.22	–	O=C1COc2c(cccc2N2CCN(CCCc3c[nH]c4ccccc34)CC2)N1
32	8.09	–	–	Fc1cccc2[nH]cc(CCCN3CCN(c4cccc5c4OCCO5)CC3)c12
–	7.50	9.30	–	Clc1ccc2[nH]cc(CCCN3CCN(c4cccc5c4OCCO5)CC3)c2c1
0.7	8.33	9.15	–	C[C@@H]1Oc2c(cccc2N2CCN(CCCc3c[nH]c4ccc(F)cc34)CC2)NC1=O
–	7.80	–	–	Cc1cccc2c(CCCN3CCN(c4cccc5c4OCCO5)CC3)c[nH]c12
3	8.35	9.40	–	CC1Oc2c(cccc2N2CCN(CCCc3c[nH]c4ccccc34)CC2)NC1=O (stereo unspecified)
30	8.28	8.62	–	C[C@H]1Oc2c(cccc2N2CCN(CCCc3c[nH]c4c(F)cccc34)CC2)NC1=O
> 10	9.00	9.00	–	C[C@@H]1Oc2c(cccc2N2CCN(CCCc3c[nH]c4ccccc34)CC2)NC1=O
28.4	7.97	–	–	Fc1cccc2c(CCCN3CCN(c4cccc5c4OCCO5)CC3)c[nH]c12
–	7.05	8.13	–	CN1CCCc2c1cccc2N1CCN(CCCc2c[nH]c3ccccc23)CC1
100	7.69	–	–	c1cc2c(c(N3CCN(CCCc4c[nH]c5ccccc45)CC3)c1)CCCO2
–	8.04	–	–	c1cc2c(c(N3CCN(CCCCCc4c[nH]c5ccccc45)CC3)c1)OCCO2
10	9.00	8.52	–	C[C@@H]1Oc2c(cccc2N2CCN(CCCc3c[nH]c4c(F)cccc34)CC2)NC1=O
15	7.95	8.96	–	c1cc2c(c(N3CCN(CCCc4c[nH]c5ccccc45)CC3)c1)CCCN2
2	7.72	–	–	Fc1ccc2[nH]cc(CCCN3CCN(c4cccc5c4OCCO5)CC3)c2c1
–	7.82	–	–	COc1ccc2[nH]cc(CCCN3CCN(c4cccc5c4OCCO5)CC3)c2c1
100	7.75	8.82	–	c1cc2c(c(N3CCN(CCCc4c[nH]c5ccccc45)CC3)c1)OCCN2
5.6	7.45	8.85	–	CC1Oc2c(N3CCN(CCCc4c[nH]c5ccccc45)CC3)cccc2N(C)C1=O (stereo unspecified)
86	8.68	–	–	Clc1ccc2c(CCCN3CCN(c4cccc5c4OCCO5)CC3)c[nH]c2c1

SMILES	ED50 [1] [mg/kg]	pKi (D(2) dopamine receptor [2])	pKi [3]	Ki (D(2) dopamine receptor [4])
Fc1ccc2c(CCCN3CCN(c4cccc5c4OCCO5)CC3)c[nH]c2c1	30	–	–	–
c1cc2c(c(N3CCN(CCc4c[nH]c5ccccc45)CC3)c1)OCCO2	–	7.35	7.92	–
Cc1ccc2[nH]cc(CCCN3CCN(c4cccc5c4OCCO5)CC3)c2c1	–	–	9.40	–
